Assay results taken from paper PMC7923394 (Nature chemical biology, 2020).
Where no end group is shown, it is not given here. The star is where a group is joined. αGalNAc = CC(=O)N[C@@H]1[C@@H](O)[C@@H](O)[C@@H](CO)O[C@@H]1*

Key:
Assay in all cases: Enzyme kinetics, UDP-[3H]-GalNAc transfer to
Type in all cases: biochemical
[1] = test system: human GalNAc-T4; conditions: peptide as acceptor substrate; Supplementary Fig. 16a
[2] = test system: human GalNAc-T12; conditions: peptide as acceptor substrate; Supplementary Fig. 16a
Outline: (§1)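 Radiochemical transfer assay with 0.02–0.03 µM purified enzyme, 0.02–0.7 mM acceptor and 0.2 mM UDP-[3H]-GalNAc in 100 mM sodium cacodylate pH 6.5, 1 mM β-mercaptoethanol and 10 mM MnCl2 at 37 °C. T6 and T12 were HEK293F-expressed and His-Trap purified. Reactions were EDTA-quenched and product separated by Sephadex G10. Initial rates (<30% donor used) were normalised to a fresh-enzyme reference glycopeptide. Runs used 5–7 concentrations, 2–5 repeats, and Michaelis–Menten (± substrate-inhibition) fits.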

[3] = target: T1, human GalNAc-T3 (Homo sapiens, UniProt Q14435); conditions: naked peptides as acceptor substrates
T1 sequence (Q14435 92-633): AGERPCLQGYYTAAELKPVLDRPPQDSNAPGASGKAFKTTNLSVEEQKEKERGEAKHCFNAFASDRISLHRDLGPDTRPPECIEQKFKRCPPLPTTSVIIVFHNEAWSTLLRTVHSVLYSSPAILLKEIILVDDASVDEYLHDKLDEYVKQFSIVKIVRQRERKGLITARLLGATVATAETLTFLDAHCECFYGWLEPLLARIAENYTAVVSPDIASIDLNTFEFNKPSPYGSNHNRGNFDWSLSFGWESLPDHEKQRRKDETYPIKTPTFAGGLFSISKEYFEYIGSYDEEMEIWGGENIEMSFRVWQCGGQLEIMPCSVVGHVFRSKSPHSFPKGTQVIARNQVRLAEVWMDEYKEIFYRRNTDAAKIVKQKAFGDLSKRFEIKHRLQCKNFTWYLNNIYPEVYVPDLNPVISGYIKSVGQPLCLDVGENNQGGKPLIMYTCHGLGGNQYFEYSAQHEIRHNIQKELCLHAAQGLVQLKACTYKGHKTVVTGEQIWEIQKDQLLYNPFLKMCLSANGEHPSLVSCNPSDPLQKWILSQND
Outline: as §1

[4] = target: T2, human GalNAc-T6 (Homo sapiens, UniProt Q8NCL4); conditions: peptide as acceptor substrate
T2 sequence (Q8NCL4 1-622): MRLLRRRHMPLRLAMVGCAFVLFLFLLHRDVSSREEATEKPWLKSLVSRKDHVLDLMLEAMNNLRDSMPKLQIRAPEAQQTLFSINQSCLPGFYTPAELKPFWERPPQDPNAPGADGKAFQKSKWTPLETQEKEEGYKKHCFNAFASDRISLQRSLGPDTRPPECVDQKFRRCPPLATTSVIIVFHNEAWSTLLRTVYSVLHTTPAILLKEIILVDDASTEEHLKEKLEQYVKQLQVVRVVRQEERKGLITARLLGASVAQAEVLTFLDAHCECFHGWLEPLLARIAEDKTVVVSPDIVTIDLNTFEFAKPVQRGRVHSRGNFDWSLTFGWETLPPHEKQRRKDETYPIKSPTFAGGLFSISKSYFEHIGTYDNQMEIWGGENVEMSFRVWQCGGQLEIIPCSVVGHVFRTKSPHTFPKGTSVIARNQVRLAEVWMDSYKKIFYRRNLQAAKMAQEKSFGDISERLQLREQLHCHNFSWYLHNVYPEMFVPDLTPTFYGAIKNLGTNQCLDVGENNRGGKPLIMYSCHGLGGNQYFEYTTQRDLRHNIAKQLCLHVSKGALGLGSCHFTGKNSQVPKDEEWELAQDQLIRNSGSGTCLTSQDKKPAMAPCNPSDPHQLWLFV
Outline: as §1

Substance: FGF23b: shorter FGF23 model peptide substrate (A171–T178)
- activity of GalNAc-T4 against the peptide [1]: very low
- activity of GalNAc-T12 against the peptide [2]: very low

Substance: GAYAVTPGPAG [OP1]
- activity among the OP1 to OP10 peptide series [3]: the most active of the series

Substance: FGF23c: FGF23 model glycopeptide substrate (T*171–T178, T* = Thr-O-GalNAc) (T(αGalNAc)PIPRRHT-NH2; UniProt Q9GZV9 171-178, looked up, fragment)
- Km of GalNAc-T6 compared to GalNAc-T3 [4]: slightly better Km
- Kcat of GalNAc-T6 relative to that of GalNAc-T3 ([4]; Supplementary Fig. 16b): ~ 3.5 fold
